In series [1] the target is T1, Melanocortin receptor 5 (Mus musculus, UniProt P41149). In words: Binding affinity to mouse MC5R expressed in HEK293 cells coexpressing CRE/beta-galactosidase assessed as inhibition constant. It counts as cell-based.
Series [2] concerns the target Melanocyte-stimulating hormone receptor (Homo sapiens, UniProt Q01726). The experiment in a line: Binding affinity to human MC1R.
In series [3] the target is T2, Melanocyte-stimulating hormone receptor (Mus musculus, UniProt Q01727). The experiment in a line: Agonist activity against mouse MC1R expressed in HEK293 cells assessed as increase in cAMP level incubated for 2 hrs by AlphaScreen assay. It is filed as functional, cell-based. A general note: cAMP levels reflect the balance of adenylyl cyclase and phosphodiesterase activity.
T2 sequence (Q01727 whole entry): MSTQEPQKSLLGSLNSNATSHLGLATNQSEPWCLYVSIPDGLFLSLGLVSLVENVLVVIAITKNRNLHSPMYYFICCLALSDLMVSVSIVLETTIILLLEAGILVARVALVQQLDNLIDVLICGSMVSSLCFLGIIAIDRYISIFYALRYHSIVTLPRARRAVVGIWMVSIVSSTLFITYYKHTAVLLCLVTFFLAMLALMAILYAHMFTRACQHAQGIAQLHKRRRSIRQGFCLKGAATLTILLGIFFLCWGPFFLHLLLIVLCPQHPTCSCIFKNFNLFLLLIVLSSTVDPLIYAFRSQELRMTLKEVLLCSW

For series [4], the target named is T3, Melanocortin receptor 3 (Mus musculus, UniProt P33033). In words: Agonist activity against mouse MC3R expressed in HEK293 cells assessed as increase in cAMP level incubated for 2 hrs by AlphaScreen assay. It counts as functional, cell-based.
T3 sequence (P33033 whole entry): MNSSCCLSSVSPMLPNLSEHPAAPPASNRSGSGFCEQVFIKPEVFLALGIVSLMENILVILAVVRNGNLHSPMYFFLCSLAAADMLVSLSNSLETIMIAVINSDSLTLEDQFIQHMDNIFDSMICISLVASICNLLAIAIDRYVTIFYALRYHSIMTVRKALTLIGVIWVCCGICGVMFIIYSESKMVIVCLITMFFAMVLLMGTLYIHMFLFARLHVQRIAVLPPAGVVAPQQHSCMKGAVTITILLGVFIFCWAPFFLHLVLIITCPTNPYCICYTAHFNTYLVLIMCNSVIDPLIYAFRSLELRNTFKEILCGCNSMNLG
Series [5] addresses T4, Melanocortin receptor 4 (Mus musculus, UniProt P56450). The experiment in a line: Agonist activity against mouse MC4R expressed in HEK293 cells assessed as increase in cAMP level incubated for 2 hrs by AlphaScreen assay. It counts as functional, cell-based.
In series [6] the target is T1, Melanocortin receptor 5. The experiment in a line: Agonist activity against mouse MC5R expressed in HEK293 cells assessed as increase in cAMP level incubated for 2 hrs by AlphaScreen assay. It counts as functional, cell-based.
The target of series [7] is T4, Melanocortin receptor 4. The experiment in a line: Binding affinity to mouse MC4R expressed in HEK293 cells assessed as inhibition constant by schild plot analysis. It is filed as cell-based.
For series [8], the target named is T2, Melanocyte-stimulating hormone receptor. The experiment in a line: Partial agonist activity against mouse MC1R expressed in HEK293 cells assessed as increase in cAMP level incubated for 2 hrs by AlphaScreen assay. It counts as functional, cell-based.
The target in series [9] is T3, Melanocortin receptor 3. The experiment in a line: Binding affinity to mouse MC3R expressed in HEK293 cells assessed as inhibition constant by schild plot analysis. It is filed as cell-based.
Series [10] relates to Mus musculus. In words: In vivo antagonist activity MC4R in wild type C57BL/6J mouse assessed as increase in food intake at 10 nmol per mouse, IT administered directly into the spinal canal and measured for 4 to 6 hrs. It is filed as functional, organism-based. As to conditions: time 4-6 hrs. The gist of the method: (§1)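 Wild-type male and female mice (mixed 129/Sv×C57BL/6J, in-house colony) on a reversed 12-h light/dark cycle with chow ad libitum. Crossover design with 6–7 days between treatments. […] Cumulative food intake weighed at 0–72 h. n ≥ 8 per group; two-way ANOVA against vehicle.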

Series [11] deals with Mus musculus. In words: In vivo antagonist activity MC4R in wild type C57BL/6J mouse assessed as increase in food intake at 15 nmol per mouse, IT administered directly into the spinal canal and measured for 2 to 6 hrs. It counts as functional, organism-based. As to conditions: time 2-6 hrs. The method in brief: as §1
Series [12] relates to Mus musculus. In words: In vivo antagonist activity MC4R in wild type C57BL/6J mouse assessed as increase in food intake at 10 to 15 nmol per mouse, IT administered directly into the spinal canal and measured for 24 hrs. It counts as functional, organism-based. The settings on record: dose 10-15 nmol. The method in brief:
as §1

Series [13] can be described thus: Toxicity in C57BL/6J mouse assessed as reduction in body weight at 10 to 15 nmol per mouse, IT measured for 24 to 48 hrs. As to conditions: in vivo, other, dose lower 10 nmol, time lower 24 hrs, dose upper 15 nmol, time upper 48 hrs. The method in brief:
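Wild-type male and female mice (129/Sv×C57BL/6J) in a crossover design, given 10 or 15 nmol intrathecally in 5 μL DMSO/water vehicle. Body weight recorded at 0, 24 and 48 h and compared with vehicle-treated controls.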

For series [14], the target named is T1, Melanocortin receptor 5. In words: Binding affinity to mouse MC5R expressed in HEK293 cells assessed as inhibition constant by schild plot analysis. It is filed as cell-based.
For series [15], the target named is T2, Melanocyte-stimulating hormone receptor. The experiment in a line: Binding affinity to mouse MC1R expressed in HEK293 cells assessed as inhibition constant by schild plot analysis. It is filed as cell-based.
For series [16] the target is unchanged. The experiment in a line: Binding affinity to mouse MC1R expressed in HEK293 cells coexpressing CRE/beta-galactosidase assessed as inhibition constant. It is filed as cell-based.

Active and inactive are the calls of the source. The calls are words filed in the database; no cut-off is given here. Bridge positions count the residues as written; N and C are the ends. Square brackets hold non-standard residues; d marks the D form. Peptide text beside a SMILES is read from it. dPhe(4-I) = N[C@H](Cc1ccc(I)cc1)C(=O)O; 2Nal = N[C@@H](Cc1ccc2ccccc2c1)C(=O)O; hArg = N=C(N)NCCCC[C@H](N)C(=O)O; Cit = NC(=O)NCCC[C@H](N)C(=O)O; Orn = NCCC[C@H](N)C(=O)O; Dab = NCC[C@H](N)C(=O)O; Dap = NC[C@H](N)C(=O)O Bounds are passed on as bounds.

T1 sequence (P41149 whole entry): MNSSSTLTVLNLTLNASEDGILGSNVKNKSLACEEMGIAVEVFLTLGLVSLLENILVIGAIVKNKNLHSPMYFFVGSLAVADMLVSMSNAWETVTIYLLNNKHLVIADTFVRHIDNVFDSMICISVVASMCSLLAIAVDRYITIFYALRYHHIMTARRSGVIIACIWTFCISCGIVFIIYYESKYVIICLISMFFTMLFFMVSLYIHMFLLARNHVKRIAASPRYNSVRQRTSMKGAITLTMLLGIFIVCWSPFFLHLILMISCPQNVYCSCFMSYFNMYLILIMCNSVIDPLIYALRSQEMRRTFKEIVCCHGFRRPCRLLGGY
T4 sequence (P56450 whole entry): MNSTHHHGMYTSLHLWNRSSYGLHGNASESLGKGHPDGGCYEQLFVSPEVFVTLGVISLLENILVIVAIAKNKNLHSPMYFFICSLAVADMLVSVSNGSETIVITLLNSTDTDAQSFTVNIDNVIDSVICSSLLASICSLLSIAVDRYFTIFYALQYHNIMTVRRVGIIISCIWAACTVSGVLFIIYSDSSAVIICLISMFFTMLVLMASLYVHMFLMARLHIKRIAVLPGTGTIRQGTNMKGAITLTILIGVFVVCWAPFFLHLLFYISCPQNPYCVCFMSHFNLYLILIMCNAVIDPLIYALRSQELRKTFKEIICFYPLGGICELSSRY
Melanocyte-stimulating hormone receptor (Homo sapiens, UniProt Q01726), sequence (Q01726 whole entry): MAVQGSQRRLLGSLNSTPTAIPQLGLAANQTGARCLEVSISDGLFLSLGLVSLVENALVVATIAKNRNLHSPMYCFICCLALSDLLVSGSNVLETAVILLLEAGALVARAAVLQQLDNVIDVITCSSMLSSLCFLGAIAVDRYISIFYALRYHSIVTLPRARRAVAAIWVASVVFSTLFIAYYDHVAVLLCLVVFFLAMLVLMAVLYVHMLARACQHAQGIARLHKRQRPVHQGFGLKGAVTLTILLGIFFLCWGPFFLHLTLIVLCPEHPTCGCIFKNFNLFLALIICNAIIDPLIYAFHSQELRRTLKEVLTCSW

Broadly, the Ki is the equilibrium dissociation constant of an inhibitor or competing ligand from its target. On to `CCCC[C@H](NC(C)=O)C(=O)N[C@H]1CC(=O)NCCCC[C@@H](C(N)=O)NC(=O)[C@@H](Cc2ccc3ccccc3c2)NC(=O)[C@H](CCCNC(=N)N)NC(=O)[C@@H](Cc2ccc3ccccc3c2)NC(=O)[C@H](Cc2cn(C)cn2)NC1=O`, for which the Ki in series [1] is 0.063 µM.

In turn, `CC(C)[C@H](NC(=O)[C@@H]1CCC(=O)NCC(=O)N[C@@H](C2CCCC2)C(=O)N[C@H](Cc2ccc3ccccc3c2)C(=O)N[C@@H](CCCNC(=N)N)C(=O)N[C@@H](Cc2c[nH]c3ccccc23)C(=O)N1)C(=O)N[C@H](C(=O)NCC(N)=O)C(C)C` displayed a Ki in series [2] of 0.053 µM.

As usually defined, the EC50 is the concentration giving half of the maximal effect. As for `CC(=O)N[C@H](Cc1ccc(I)cc1)C(=O)N[C@@H](CCC(=O)O)C(=O)N[C@@H](Cc1ccc2ccccc2c1)C(=O)N[C@@H](CCCNC(=N)N)C(N)=O` (Ac-[dPhe(4-I)]E[2Nal]R-NH2), the EC50 in series [3], in [4], in [5] and in series [6] was above 100 µM in each case.

Regarding `CC(=O)N[C@H](Cc1ccc(I)cc1)C(=O)N[C@@H](Cc1c[nH]cn1)C(=O)N[C@@H](Cc1ccc2ccccc2c1)C(=O)N[C@@H](CCCNC(=N)N)C(N)=O` (Ac-[dPhe(4-I)]H[2Nal]R-NH2), the EC50 in [5] and in series [6] was above 100 µM each time. Moreover, the Ki in series [7] was 0.1 µM.

`CC(=O)N[C@H](Cc1ccc(I)cc1)C(=O)N[C@@H](CCCCN)C(=O)N[C@@H](Cc1ccc2ccccc2c1)C(=O)N[C@@H](CCCNC(=N)N)C(N)=O` (Ac-[dPhe(4-I)]K[2Nal]R-NH2): the EC50 in series [5] was above 100 µM.

On to `CC(=O)N[C@H](Cc1ccc(I)cc1)C(=O)N[C@@H](CCCNC(=N)N)C(=O)N[C@@H](Cc1ccc2ccccc2c1)C(=O)N[C@@H](Cc1c[nH]cn1)C(N)=O` (Ac-[dPhe(4-I)]R[2Nal]H-NH2), for which the 50% effective concentration (EC50) in series [8] was 0.4 µM; in [5], above 100 µM; in series [6], above 100 µM. The inhibitory constant (Ki) in [9] came to 0.1 µM.

`CC(=O)N[C@H](Cc1ccc(I)cc1)C(=O)N[C@@H](CCCNC(=N)N)C(=O)N[C@@H](Cc1ccc2ccccc2c1)C(=O)N[C@@H](CCCNC(N)=O)C(N)=O` (Ac-[dPhe(4-I)]R[2Nal][Cit]-NH2): the EC50 in [3], in series [4], in [5] and in [6] was above 100 µM each time.

Regarding `CC(=O)N[C@H](Cc1ccc(I)cc1)C(=O)N[C@@H](CCCNC(=N)N)C(=O)N[C@@H](Cc1ccc2ccccc2c1)C(=O)N[C@@H](CCN)C(N)=O` (Ac-[dPhe(4-I)]R[2Nal][Dab]-NH2), the EC50 in series [8] is 1.1 µM; in series [4] it was above 100 µM; in series [5] it was above 100 µM; in series [6], above 100 µM.

Regarding `CC(=O)N[C@H](Cc1ccc(I)cc1)C(=O)N[C@@H](CCCNC(=N)N)C(=O)N[C@@H](Cc1ccc2ccccc2c1)C(=O)N[C@@H](CN)C(N)=O` (Ac-[dPhe(4-I)]R[2Nal][Dap]-NH2), the concentration giving a half-maximal response (EC50) in series [4], in [5] and in series [6] was above 100 µM in each case.

Take `CC(=O)N[C@H](Cc1ccc(I)cc1)C(=O)N[C@@H](CCCNC(=N)N)C(=O)N[C@@H](Cc1ccc2ccccc2c1)C(=O)N[C@@H](CCCN)C(N)=O` (Ac-[dPhe(4-I)]R[2Nal][Orn]-NH2): the result in series [10] and in [11] was Active. Further, the result in series [12] was inactive. Besides, the Activity result in [13] was “Non-Toxic”.

As for `CC(=O)N[C@H](Cc1ccc(I)cc1)C(=O)N[C@@H](CCCNC(=N)N)C(=O)N[C@@H](Cc1ccc2ccccc2c1)C(=O)N[C@@H](CCCCNC(=N)N)C(N)=O` (Ac-[dPhe(4-I)]R[2Nal][hArg]-NH2), the EC50 in series [4], in series [5] and in series [6] was above 100 µM throughout. In addition, the Ki in [14] amounted to 1 µM.

For the compound `CC(=O)N[C@H](Cc1ccc(I)cc1)C(=O)N[C@@H](CCCNC(N)=O)C(=O)N[C@@H](Cc1ccc2ccccc2c1)C(=O)N[C@@H](CCCNC(=N)N)C(N)=O` (Ac-[dPhe(4-I)][Cit][2Nal]R-NH2), the EC50 in series [5] and in [6] was above 100 µM in each case.

With `CC(=O)N[C@H](Cc1ccc(I)cc1)C(=O)N[C@@H](CN)C(=O)N[C@@H](Cc1ccc2ccccc2c1)C(=O)N[C@@H](CCCNC(=N)N)C(N)=O` (Ac-[dPhe(4-I)][Dap][2Nal]R-NH2), the concentration giving a half-maximal response (EC50) in series [3], in [4], in series [5] and in series [6] was above 100 µM each time. The Ki in [15] was determined as 0.1 µM.

Take `CC(=O)N[C@H](Cc1ccc(I)cc1)C(=O)N[C@@H](CCCN)C(=O)N[C@@H](Cc1ccc2ccccc2c1)C(=O)N[C@@H](CCCNC(=N)N)C(N)=O` (Ac-[dPhe(4-I)][Orn][2Nal]R-NH2): the EC50 in [4], in series [5] and in [6] was above 100 µM throughout. Also, the Ki in series [7] is 0.1 µM.

For `CC(=O)N[C@H](Cc1ccc(I)cc1)C(=O)N[C@H](CCCCN)C(=O)N[C@@H](Cc1ccc2ccccc2c1)C(=O)N[C@@H](CCCNC(=N)N)C(N)=O` (Ac-[dPhe(4-I)][dK][2Nal]R-NH2), the EC50 in [3] and in series [5] was above 100 µM throughout.

In the case of `C[C@@H]1NC(=O)[C@H](CC(N)=O)NC(=O)[C@H](Cc2ccccc2)NC(=O)[C@H](Cc2ccccc2)NC(=O)[C@H](CCCN=C(N)N)NC(=O)[C@@H](NC(=O)[C@@H](N)Cc2ccc(O)cc2)CCC(=O)NC[C@@H](C(=O)N[C@@H](Cc2ccc(O)cc2)C(N)=O)NC(=O)[C@H](Cc2ccccc2)NC1=O` (H-YERFFNAF[Dap]Y-NH2; lactam 2-9), the Ki in [16] amounted to 1.2 µM.
